Test results taken from ChEMBL document CHEMBL1126775, “A pharmacological, crystallographic, and quantum chemical study of new inotropic agents” (J Med Chem, 1993).
Where “and” joins values, the source holds several entries; their conditions need not be identical. Identical values can stand only once. One block for each compound: values may come before it.

Columns and labels:
[1] = species on record: Cavia porcellus; assay: Inotropic response in electrically driven left atrium from reserpine-treated guinea pig with 8-phenyl theophylline (10 e-5)at the concentration of 2 x 10 e-3 M; format: functional, Cardiac atrium
Outline: (§1)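 Guinea pigs pretreated with reserpine 2 mg/kg ip at 48 and 24 h before sacrifice; atria unresponsive to tyramine 2 μg/mL used. Left atrium paced at 1.5 Hz (3-ms square pulses, 10–20% above threshold, 0.5 g load). 8-Phenyltheophylline 10 μM preincubated 20 min after 90 min equilibration, then agents added cumulatively, 5 min each. Isometric developed tension as % over control; six assays from six experiments.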

[2] = species on record: Cavia porcellus; assay: Inotropic effect in electrically driven left atrium from reserpine-treated guinea pig at the concentration of 5 x 10 e-4 M; format: functional, Cardiac atrium
Outline: (§2)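 Atria from reserpine-pretreated guinea pigs (2 mg/kg ip, 48 and 24 h), tyramine-unresponsive only. Left atrium loaded 0.5 g, paced at 1.5 Hz with 3-ms square pulses at 10–20% above threshold. Equilibrated 90 min. Agents added cumulatively, 5 min per concentration. Isometric developed tension expressed as % increase over control.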

[3] = species on record: Cavia porcellus; assay: Inotropic response in electrically driven left atrium from reserpine-treated guinea pig with ADA (2 units/ml) at the concentration of 10 e-5 M; format: functional, Cardiac atrium
Outline: (§3)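 Reserpinized guinea pigs (2 mg/kg ip, 48 and 24 h before death), tyramine-unresponsive atria. Electrically driven left atrium (1.5 Hz, 3-ms pulses, 0.5 g load) preincubated 20 min with adenosine deaminase after 90 min equilibration. Agents added cumulatively, 5 min per concentration. Developed tension recorded isometrically, % increase over control or % inhibition; six assays from six experiments, Student's t test.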

[4] = species on record: Cavia porcellus; assay: Inotropic response in electrically driven left atrium from reserpine-treated guinea pig with 8-phenyl theophylline (10 e-5)at the concentration of 5 x 10 e-5 M; format: functional, Cardiac atrium; outline: as §1
[5] = species on record: Cavia porcellus; assay: Inotropic response in electrically driven left atrium from reserpine-treated guinea pig without ADA at the concentration of 5 x 10 e-4 M; format: functional, Cardiac atrium
Outline: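 Control arm: electrically driven left atrium (1.5 Hz, 3-ms pulses, 0.5 g load) from guinea pigs given reserpine 2 mg/kg ip at 48 and 24 h, tyramine-unresponsive; no adenosine deaminase. Cumulative additions after 90 min equilibration, 5 min per concentration. Isometric developed tension, % over control; six assays from six experiments.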

[6] = species on record: Cavia porcellus; assay: Inotropic response in electrically driven left atrium from reserpine-treated guinea pig with ADA (2 units/ml) at the concentration of 10 e-3 M; format: functional, Cardiac atrium; outline: as §3
[7] = species on record: Cavia porcellus; assay: Inotropic response in electrically driven left atrium from reserpine-treated guinea pig with 8-phenyl theophylline (10 e-5)at the concentration of 10 e-4 M; format: functional, Cardiac atrium; outline: as §1
[8] = Logarithm of the sum of contributions of each atom to the total lipophilicity of the molecule; format: physicochemical; conditions: octanol/water
[9] = species on record: Cavia porcellus; assay: Inotropic response in electrically driven left atrium from reserpine-treated guinea pig with VER (10 e-7) at the concentration of 10 e-3 M; format: functional, Cardiac atrium
Outline: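 Left atrium from reserpine-treated guinea pigs (2 mg/kg ip, 48 and 24 h prior; tyramine 2 μg/mL check), paced at 1.5 Hz with 3-ms pulses. Verapamil 0.1 μM added 10 min before cumulative agent additions (5 min each), after 90 min equilibration. Isometric developed tension as % increase over control; seven assays from seven experiments.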

[10] = species on record: Cavia porcellus; assay: Inotropic effect in electrically driven left atrium from reserpine-treated guinea pig without 8-phenyl theophylline at the concentration of 10 e-4 M; format: functional, Cardiac atrium
Outline: (§4)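 Paced left atrium from reserpine-pretreated, tyramine-unresponsive guinea pigs (0.5 g load, 1.5 Hz, 3-ms pulses). Cumulative additions of agent, 5 min each, with no 8-phenyltheophylline present. Developed tension as % increase over control. Mean ± SEM of six assays from six experiments; Student's t test against the 8-phenyltheophylline-treated preparations.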

[11] = species on record: Cavia porcellus; assay: Inotropic response in electrically driven left atrium from reserpine-treated guinea pig with 8-phenyl theophylline (10 e-5) at the concentration of 10 e-5 M; format: functional, Cardiac atrium; outline: as §1
[12] = species on record: Cavia porcellus; assay: Effect on frequency rate of spontaneously beating atria from reserpine treated guinea pigs at the concentration of 10 e-3 M; format: functional
[13] = species on record: Cavia porcellus; assay: Effect on contractile force of spontaneously beating atria from reserpine treated guinea pigs at the concentration of 10 e-4 M; format: functional
[14] = species on record: Cavia porcellus; assay: Inotropic response in electrically driven left atrium from reserpine-treated guinea pig with 8-phenyl theophylline (10 e-5)at the concentration of 10 e-3 M; format: functional, Cardiac atrium; outline: as §1
[15] = species on record: Cavia porcellus; assay: Inotropic effect in electrically driven left atrium from reserpine-treated guinea pig at the concentration of 10 e-5 M; format: functional, Cardiac atrium; outline: as §2
[16] = species on record: Cavia porcellus; assay: Inotropic effect in electrically driven left atrium from reserpine-treated guinea pig without 8-phenyl theophylline at the concentration of 10 e-5 M; format: functional, Cardiac atrium; outline: as §4
[17] = species on record: Cavia porcellus; assay: Inotropic response in electrically driven left atrium from reserpine-treated guinea pig with 8-phenyl theophylline (10 e-5)at the concentration of 5 x 10 e-4 M; format: functional, Cardiac atrium; outline: as §1
[18] = species on record: Cavia porcellus; assay: Effect on frequency rate of spontaneously beating atria from reserpine treated guinea pigs at the concentration of 10 e-5 M; format: functional
[19] = species on record: Cavia porcellus; assay: Inotropic response in electrically driven left atrium from reserpine-treated guinea pig with 8-pH (10 e-5)at the concentration of 10 e-4 M; format: functional, Cardiac atrium; outline: as §1
[20] = species on record: Cavia porcellus; assay: Inotropic response in electrically driven left atrium from reserpine-treated guinea pig with 8-pH (10 e-5)at the concentration of 10 e-5 M; format: functional, Cardiac atrium; outline: as §1
[21] = species on record: Cavia porcellus; assay: Inotropic response in electrically driven left atrium from reserpine-treated guinea pig with ADA (2 units/ml) at the concentration of 10 e-5 M (% inhibition of contractile response) (p<0.001); format: functional, Cardiac atrium
[22] = species on record: Cavia porcellus; assay: Inotropic response in electrically driven left atrium from reserpine-treated guinea pig with 8-pH (10 e-5)at the concentration of 5 x 10 e-4 M; format: functional, Cardiac atrium; outline: as §1
[23] = species on record: Cavia porcellus; assay: Inotropic response in electrically driven left atrium from reserpine-treated guinea pig with 8-pH (10 e-5)at the concentration of 10 e-3 M; format: functional, Cardiac atrium; outline: as §1
[24] = species on record: Cavia porcellus; assay: Inotropic response in electrically driven left atrium from reserpine-treated guinea pig with 8-pH (10 e-5)at the concentration of 2 x 10 e-3 M; format: functional, Cardiac atrium; outline: as §1
[25] = species on record: Cavia porcellus; assay: Inotropic response in electrically driven left atrium from reserpine-treated guinea pig with 8-pH (10 e-5)at the concentration of 5 x 10 e-5 M; format: functional, Cardiac atrium; outline: as §1

- logP [8]: 0.45
SMILES: CC1CC(=O)c2ccc(O)nc2C1 (stereo not given)
- Increase [1]: 52.56%
- Increase [2]: 37.23%
- Increase [3]: 2.48%
- Increase [4]: 3.95%
- Increase [5]: 36.16%
- Increase [6]: 20.63%
- Increase [7]: 8.67%
- Increase [9]: 23.78%
- Increase [10]: 24.77%
- Increase [11]: 0.29%
- Increase [12]: 19.68%
- Increase [13]: 28.89%
- Increase [14]: 25.45%
- Increase [15]: 6.31%
- Increase [16]: 4.64%
- Increase [17]: 15.18%
- Increase [18]: 2.63% and 3.21%

- logP [8]: -0.1
SMILES: CC(=O)c1cc(C#N)c(O)nc1C
- Increase [2]: 48.67%
- Increase [19]: 23.03%
- Increase [6]: 37.93%
- Increase [9]: 66.4%
- Increase [10]: 28.87%
- Increase [12]: 21.93%
- Increase [20]: 7.75%
- Increase [13]: 35.57%
- Increase [15]: 12.64%
- Increase [21]: 3.42%
- Increase [22]: 40.37%
- Increase [16]: 12.62%
- Increase [23]: 50.44%
- Increase [24]: 58.97%
- Increase [18]: 0.23% and 1.35%
- Increase [25]: 11.59%
